Compound activity deposited in PubChem by several laboratories.
PfM18AAP inh-1: blocks P. falciparum M18 aspartyl aminopeptidase. recombinant PfM18AAP, H-Glu-NHMec fluorogenic cleavage. actives 1.2% (n = 290,000). inhibition, % at 7.35 µM. AID 1822;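 active means inhibition above the campaign mean inhibition over all tested compounds plus 3 SD, cut at about 28% in these data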
ZTA DNA inh: ZTA (EBV) inhibition in EBNA-1 counter-screen; AID 2234; ZTA-DNA binding, fluorescence polarization; actives 0.15% (n = 320,000); P03206; inhibition, % at 11 µM; in the data active means inhibition above about 33%
Target sequence (P03206 whole entry, looked up): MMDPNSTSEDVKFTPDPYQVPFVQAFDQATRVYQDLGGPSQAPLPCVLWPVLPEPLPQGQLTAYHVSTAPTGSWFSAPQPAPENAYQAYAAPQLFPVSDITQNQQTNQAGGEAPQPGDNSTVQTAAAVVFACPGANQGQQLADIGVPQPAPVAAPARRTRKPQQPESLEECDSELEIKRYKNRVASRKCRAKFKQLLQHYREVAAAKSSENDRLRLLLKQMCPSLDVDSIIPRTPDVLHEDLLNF
NS3 helicase inh: inhibitors of Hepatitis C virus NS3 helicase. NS3 helicase DNA unwinding, Cy5 molecular beacon fluorescence. inhibition, % at 10.9 µM. actives 0.56% (n = 290,000). AID 1800;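 active means inhibition above the mean of all tested compounds plus 3 SD, set per campaign, cut at about 35% in these data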
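System: Hepatitis C virus NS3 helicase domain fragment enzyme | Reagent: Annealed dual-labelled DNA beacon duplex, ATP-started | Compound dosing: 10.9 µM single point, 0.8% DMSO | Incubation: 1 h reaction at 25 °C, ATP-initiated | Technique: Cy5 fluorescence | Evaluation: Percent inhibition from t60/t0 fluorescence ratio | Benchmarks: Low DMSO, high thioflavine S at 110 µM | Replication: Singlicate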
core dimer inh: HCV core protein dimerization inhibition. TR-FRET GST/Flag-core106 dimerization, 1536-well. inhibition, % at 5 µM. actives 0.33% (n = 300,000);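 active means inhibition above the mean of all tested compounds plus 3 SD, set per screening campaign, cut at about 45% in these data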
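Assay system: Tagged HCV core106 pair (GST and Flag) | Buffer or medium: KF-containing HEPES buffer, pH 7.45, DTT, CHAPS, BSA | Also added: Eu donor and XL665 acceptor anti-tag antibodies | Dosing: One concentration, 5 µM, in 0.5% DMSO | Timing: 4 h at 22.5 °C | Technique: TR-FRET 671 and 617 nm emission | Repeats: Singlicate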
EBNA-1 inh: blocks EBNA-1 binding to DNA; EBNA-1 DNA binding, fluorescence polarization; inhibition, % at 14.8 µM; actives 0.34% (n = 300,000); AID 1950; in the data active means inhibition above about 28%
ALR H2O2 inh: inhibitors of human sulfhydryl oxidase ALR. AID 485317. purified ALR, DTT oxidation, H2O2 HRP-luminol luminescence. inhibition, % (test concentration not listed). actives 3.8% (n = 290,000);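 active means mean replicate inhibition above about 79%, with every replicate also reaching it, limit read from the data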
Target sequence (P55789 whole entry, looked up): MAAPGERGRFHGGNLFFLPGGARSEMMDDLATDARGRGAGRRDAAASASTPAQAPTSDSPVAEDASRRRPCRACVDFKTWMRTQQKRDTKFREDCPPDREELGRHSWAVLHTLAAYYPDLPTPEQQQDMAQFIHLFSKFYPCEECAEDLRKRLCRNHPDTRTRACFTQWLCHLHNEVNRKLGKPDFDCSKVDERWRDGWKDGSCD
NS3 helicase cf: confirmation of Hepatitis C virus NS3 helicase inhibitors; NS3 helicase DNA unwinding, Cy5 molecular beacon fluorescence; shares compounds with NS3 helicase inh; inhibition, % at 10.9 µM; actives 31% (n = 1,600);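 active means inhibition above the mean of all tested compounds plus 3 SD, cutoff set per campaign, cut at about 36% in these data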
FID counter trip: intercalator displacement, NS3 helicase counter-screen | DNA fluorescent intercalator displacement, fluorescence | shares compounds with NS3 helicase inh | AID 1945 | inhibition, % at 7.9 µM | actives 4% (n = 1,600); in the data active means inhibition above about 37%;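 further: higher means more displacement of ethidium bromide from the DNA hairpin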
DNA FID DR: counter-screen for HCV NS3 helicase inhibitors: DNA intercalator displacement dose response; shares compounds with NS3 helicase inh; fluorescent intercalator displacement from DNA, fluorescence; IC50, µM; 120 tested, under 10 active; call rule not given here
PfM18AAP inh-2: PfM18AAP inhibition, confirmation | shares compounds with PfM18AAP inh-1 | recombinant PfM18AAP, H-Glu-NHMec fluorogenic cleavage | inhibition, % at 7.35 µM | actives 28% (n = 2,400);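 active means mean inhibition over replicate wells above the hit cutoff set for the earlier primary screen, cut at about 29% in these data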
CTSL1 confirm: counter-screen for PFM18AAP inhibitors: confirmation of human cathepsin L inhibitors; shares compounds with PfM18AAP inh-1; purified cathepsin L1, Z-Leu-Arg-MCA fluorescence; inhibition, % at 5.96 µM; 2,400 tested, under 10 active; AID 2178;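 active means average inhibition across replicates above the hit cutoff set in the earlier primary screen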
Large screens that a line does not name were inactive (follow-up assays come after a bar, where shown). Compounds with a hit are over-represented: about 5.2% of the library has one in this group of screens.

Cc1ccc(C(=O)N/N=C\c2ccc(-c3ccc([N+](=O)[O-])cc3)o2)cn1	none
O=C1C[C@@H](c2ccccc2)Oc2cc(O)cc(O)c21	none (no result: PfM18AAP inh-1, NS3 helicase inh)
Nc1nc(-c2cc(O)ccc2[N+](=O)[O-])cc(-c2ccccc2)c1[N+](=O)[O-]	PfM18AAP inh-1 46, NS3 helicase inh 96 (no result: ZTA DNA inh, core dimer inh, EBNA-1 inh) | NS3 helicase cf inactive | FID counter trip 45 | PfM18AAP inh-2 inactive | CTSL1 confirm inactive
O=C1c2ccc([N+](=O)[O-])cc2NC(c2ccco2)N1/N=C/c1ccco1 (centres undefined)	PfM18AAP inh-1 40, NS3 helicase inh 42 | NS3 helicase cf inactive | FID counter trip inactive | PfM18AAP inh-2 inactive | CTSL1 confirm inactive
CCOC(=O)c1cnc2c(C)cc(C)cc2c1NCCCN1CCOCC1	NS3 helicase inh 41.3 (no result: ZTA DNA inh, core dimer inh, EBNA-1 inh) | NS3 helicase cf inactive | FID counter trip 77.5
CCOC(=O)c1c(C)oc2c(F)c(F)c(F)c(F)c2c1=O	NS3 helicase inh 41.6 | NS3 helicase cf inactive | FID counter trip inactive
CCCn1ncc(CN2CCC(n3nccc3NC(=O)CCc3ccccc3)CC2)c1C	none
O=[N+]([O-])/C(C=Nc1ccccc1O)=C\Nc1ccccc1O	PfM18AAP inh-1 34, NS3 helicase inh 38 (no result: ZTA DNA inh, core dimer inh, EBNA-1 inh, ALR H2O2 inh) | NS3 helicase cf inactive | FID counter trip inactive | PfM18AAP inh-2 inactive | CTSL1 confirm inactive
NC(=S)N/N=C/c1ccccc1[N+](=O)[O-]	none
COc1ccc(C2C(C(C)=O)=C(C)N=c3s/c(=C\c4ccco4)c(=O)n32)c(OC)c1 (centres undefined)	PfM18AAP inh-1 37, NS3 helicase inh 54 | NS3 helicase cf inactive | FID counter trip inactive | PfM18AAP inh-2 inactive | CTSL1 confirm inactive
CCOc1ccc(S(=O)(=O)Nc2cc(NS(=O)(=O)c3ccc(OCC)cc3)cc(C(=O)O)c2)cc1	none (no result: PfM18AAP inh-1, ZTA DNA inh, NS3 helicase inh, core dimer inh, EBNA-1 inh)
O=C(NNC(=O)C1CCC1)c1ccccc1F	none (no result: PfM18AAP inh-1, NS3 helicase inh)
CC(/C=N/n1c(-c2ccco2)n[nH]c1=S)=C\c1ccco1	PfM18AAP inh-1 32, NS3 helicase inh 51 | NS3 helicase cf inactive | FID counter trip inactive | PfM18AAP inh-2 inactive | CTSL1 confirm inactive
O=C(NCc1ccc2c(c1)CCO2)Nc1ccccc1	none
CS(=O)(=O)c1ccc2nc(NC(=O)c3ccccc3Br)sc2c1	none
COc1cc(C(=O)NCC(c2cccnc2)N2CCN(c3ccc(F)cc3)CC2)cc(OC)c1OC (centres undefined)	none
COc1ccc(OCc2cc(C(=O)NC3CCOC(C)(C)C3)no2)c2ccccc12 (centres undefined)	NS3 helicase inh 47.2 | NS3 helicase cf inactive | FID counter trip inactive
O=C1CCCC(=NCc2ccco2)C1	none
Cc1c(O)ccc(C(=O)CN2CCN(Cc3ccc4c(c3)OCO4)CC2)c1O	PfM18AAP inh-1 93, NS3 helicase inh 84 | NS3 helicase cf inactive | FID counter trip inactive | PfM18AAP inh-2 inactive | CTSL1 confirm inactive
Cc1ccc(N=C2NC(=O)/C(=C/C=C/c3ccco3)S2)cc1	NS3 helicase inh 114.4, core dimer inh 59.2 | NS3 helicase cf inactive | FID counter trip inactive
